Sampled rows, rich in hits. Any-hit rate of the full collection: about 6.7%.
Beta cell apopt = inhibitors of cytokine-induced beta cell apoptosis, primary screen, luminescence; actives 0.8% (n = 300,000); protection from apoptosis, % (test concentration not listed); AID 435005, 2010; INS-1E cytokine-induced death, ATP luminescence, 48 h; percent of positive-control rescue, neutral wells zero;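 active = Every replicate reaches about 75%, or at least half do and their mean reaches it too, limit read from the data; inconclusive = At least half of replicates reach the limit but their mean does not; inactive = Under half of replicates reach the limit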;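 note: higher means more ATP so stronger rescue from cytokine killing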
CSC inhib = cancer stem cell viability inhibitors, primary screen, luminescence | cancer stem cell-like cells viability | inhibition, % at 7.5 µM | actives 1.1% (n = 300,000) | AID 2717, 2010; in the data active = inhibition above about 75%; inconclusive = no clear call, values can overlap the other calls; tested in HMLE shEcad cells
T cruzi repl = inhibitors of intracellular T. cruzi growth, primary screen, luminescence, NIH3T3 host cells | T. cruzi beta-gal in NIH3T3, 90 h | inhibition, % (test concentration not listed) | actives 1.4% (n = 300,000) | AID 1885, 2009;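 active = mean inhibition across valid replicates above about 55%, limit read from the data; inconclusive = mean below that limit but half or more replicates reach it; inactive = mean below it, under half of replicates reach it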;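 note: signal also drops with host cell toxicity which is not excluded here; higher percent means less beta-gal luminescence so fewer parasites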
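compound dosing = single 50 nL compound addition per well in DMSO | material = NIH/3T3 host cells with β-galactosidase reporter T. cruzi | input = 5,000 host fibroblasts per well | timing = ≥90 h infection period, 3 h prior cell attachment | read-out basis = percent inhibition of parasite-derived β-gal signal | detection = GalScreen β-gal luminescence, detergent lysis, 60 min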
GRIN3A LBD mod = binders of NR3A ligand-binding domain, primary screen, biophysical, differential scanning fluorimetry, uHTS; Glutamate receptor ionotropic, NMDA 3A (GRIN3A) ligand-binding domain; NR3A LBD differential scanning fluorimetry, Tm shift; 0% = protein alone, 100% = glycine-bound protein; Tm shift relative to glycine control, % at 25 µM; actives 2.5% (n = 340,000); AID 1259313, 2017;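 active = melting temperature shift of at least 10% of the positive control shift, at one fixed dose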
CHOP inhibitor = inhibitors of CHOP promoter induction, primary screen, cell-based, unfolded protein response, luciferase reporter. inhibition, % at 10 µM. actives 3.8% (n = 220,000). CHO-K1 CHOP-promoter luciferase, tunicamycin-induced, 15-18 h;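 active = compounds that reduced the stress-induced luciferase reporter signal by more than about 70% of percent inhibition, limit read from the data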
PREPL inhibitor = PREPL enzyme inhibitors, primary screen, biochemical, fluorescence polarization. inhibition, % at 5.96 µM. actives 0.68% (n = 320,000). Prolyl endopeptidase-like (Homo sapiens), Q4J6C6. recombinant PREPL, fluorescence polarization activity-based probe; in the data active = inhibition above about 43%
Target sequence (Q4J6C6 whole entry, looked up): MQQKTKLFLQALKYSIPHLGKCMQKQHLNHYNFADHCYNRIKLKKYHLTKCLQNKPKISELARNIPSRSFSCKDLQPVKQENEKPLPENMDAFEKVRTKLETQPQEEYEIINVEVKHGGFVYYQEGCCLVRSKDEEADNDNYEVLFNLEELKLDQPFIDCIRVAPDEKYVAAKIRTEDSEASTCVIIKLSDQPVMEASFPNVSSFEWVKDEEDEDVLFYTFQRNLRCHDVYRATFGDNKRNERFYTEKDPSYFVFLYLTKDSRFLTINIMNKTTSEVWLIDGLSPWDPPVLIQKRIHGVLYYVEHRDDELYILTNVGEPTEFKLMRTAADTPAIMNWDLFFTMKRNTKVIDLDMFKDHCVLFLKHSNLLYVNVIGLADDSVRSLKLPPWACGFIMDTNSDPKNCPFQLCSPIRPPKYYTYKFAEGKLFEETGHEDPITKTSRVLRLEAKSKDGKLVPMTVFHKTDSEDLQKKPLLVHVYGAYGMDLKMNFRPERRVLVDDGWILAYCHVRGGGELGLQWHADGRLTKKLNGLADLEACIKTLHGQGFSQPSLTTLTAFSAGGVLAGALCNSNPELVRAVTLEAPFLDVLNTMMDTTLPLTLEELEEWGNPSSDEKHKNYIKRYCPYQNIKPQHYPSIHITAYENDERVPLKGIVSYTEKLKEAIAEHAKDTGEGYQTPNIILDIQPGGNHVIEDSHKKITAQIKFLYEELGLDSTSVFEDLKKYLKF
Of the large screens only hits and unclear results are named; the others gave an inactive call.

c1ccc(-c2nc3ccccc3[nH]2)cc1	none (no result: CHOP inhibitor)
COc1cc(/C=N/NC(=O)c2ccccn2)ccc1OC(=O)c1cccs1	none (no result: CHOP inhibitor)
CCOC(=O)C1C(=O)NC(N2CCCCC2)=NC1c1ccccc1 (centres undefined)	none
COc1ccccc1NC(=O)C(C)OC(=O)/C(=C/c1ccccc1)NC(C)=O (centres undefined)	none (no result: CHOP inhibitor)
CC(C)c1ccc(S(=O)(=O)c2cc3cc(Br)ccc3oc2=O)cc1	CHOP inhibitor 88.6
COC(=O)c1cc2c(-c3ccccc3)cc3ccccn3c-2c1C(=O)OC	none
Cc1cc(Nc2ccc([N+](=O)[O-])cc2)c2ccccc2n1	none (no result: CHOP inhibitor)
CCc1cccc2sc(NC(=O)C3CC3)nc12	GRIN3A LBD mod 12 (no result: CHOP inhibitor)
COc1ccc(NC(=O)CN2CCc3ccccc3C2)c([N+](=O)[O-])c1	none (no result: CHOP inhibitor)
CN(Cc1ccccc1)CC(O)COc1ccc(CNCCc2ccncc2)cc1 (centres undefined)	T cruzi repl 65.7
Cc1cccc(Nc2nc(-c3ccccn3)cs2)n1	T cruzi repl 59
Cc1csc2ncnc(NCCc3ccccn3)c12	Beta cell apopt 79.3
CN(CC(=O)Nc1ccc(OC(F)(F)F)cc1)C(=O)Cc1cccs1	none (no result: T cruzi repl, CHOP inhibitor)
CCCSc1cc(NCCOC(=O)CCC)c([N+](=O)[O-])c2nonc12	none
COc1cc2c(cc1NC(=O)C1CCCO1)oc1ccccc12 (centres undefined)	none
Oc1ccc(Nc2nc(NCC3CCCO3)c3ccccc3n2)cc1 (centres undefined)	none (no result: Beta cell apopt, CSC inhib, PREPL inhibitor)
CCCCCCSc1nsc(NC(=O)CC(C)C)n1	CSC inhib 91.0
OCCNc1nnc(-c2ccccc2)c(-c2ccccc2)n1	none (no result: CHOP inhibitor)
CCOC(=O)c1ccc(S(=O)(=O)NCC(c2ccc(N(C)C)cc2)c2c[nH]c3ccccc23)cc1 (centres undefined)	GRIN3A LBD mod 16
CCOC(=O)CNC1CC(=O)N(c2ccc(Br)cc2)C1=O (centres undefined)	none (no result: CHOP inhibitor)
C=CCc1c(C)nc(-c2ccccc2)nc1N/N=C/c1ccccc1	none
Cc1ccc(NCc2ccc(C)s2)cc1	T cruzi repl 71.4 (no result: GRIN3A LBD mod, CHOP inhibitor)
NC(=O)c1ncn([C@@H]2O[C@H](CNCc3cccc4c3sc3ccccc34)[C@@H](O)[C@H]2O)n1	none (no result: Beta cell apopt, CSC inhib, T cruzi repl, CHOP inhibitor, PREPL inhibitor)
COc1ccc(Nc2nc(N3CCCCC3)nc3ccccc23)c(OC)c1	T cruzi repl 58
CC(=O)N1CCN(c2c(F)c(F)c(C(F)(F)F)c(F)c2F)CC1	none (no result: Beta cell apopt, CSC inhib, PREPL inhibitor)
O=C(Cc1nnc(NC(=O)Nc2ccc(F)cc2)s1)Nc1ccccc1	GRIN3A LBD mod 25.4
COc1ccc(/C=C/C(=O)NC(=S)Nc2ccc(Br)cn2)cc1	GRIN3A LBD mod 24.9 (no result: Beta cell apopt, CSC inhib, CHOP inhibitor)
CC1=Nc2ccc(C)cc2/C1=C/c1c(N)n2c(S(=O)(=O)C(C)C)nsc2nc1=O	GRIN3A LBD mod 18 (no result: Beta cell apopt, CSC inhib, PREPL inhibitor)
O=C(C[n+]1cc(-c2ccc(Cl)cc2)n2c1CCC2)N1c2ccccc2Sc2ccccc21	none
COc1cccc(NC(=S)N(Cc2cccc(Br)c2)CC2CCC(C(=O)O)CC2)c1 (centres undefined)	GRIN3A LBD mod 17
COc1cccc(CN(C)CC(=O)Nc2ccccc2C(C)C)c1	none (no result: CSC inhib)
O=[N+]([O-])c1ccc(N/N=C/c2sc(N3CCOCC3)nc2-c2ccccc2)c(S(=O)(=O)Nc2ccccc2Cl)c1	CHOP inhibitor 84.5 (no result: Beta cell apopt, CSC inhib, T cruzi repl, PREPL inhibitor)
CC1CC(C)CN(C(=O)c2ccc3c(=O)n(Cc4ccc5c(c4)OCO5)c(=S)[nH]c3c2)C1 (centres undefined)	CHOP inhibitor 95.2
Nc1n[nH]c(N)c1N=Nc1ccccc1F	GRIN3A LBD mod 32.3 (no result: CHOP inhibitor)
O=C(N/N=C/c1ccc([N+](=O)[O-])o1)c1cc(-c2ccc(-c3ccccc3)cc2)nc2ccccc12	CSC inhib 78
O=C(CC1SC(=Nc2ccccc2)N(CCc2c[nH]c3ccccc23)C1=O)Nc1ccccc1F (centres undefined)	CSC inhib 81, GRIN3A LBD mod 21
COC(CC(=O)NNC(=S)Nc1ccc(Cl)cc1)OC	none
